Legend:
[1] = biological target: Rho-associated protein kinase 2 (Homo sapiens) (UniProt O75116); test: Inhibition of ROCK2 (unknown origin) at 1 uM relative to control
Summary of the method: (§1)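 Single-concentration screen of each compound against a 59-protein-kinase panel, run at 10 µM or 1 µM. Activity relative to control is shown as a heat map across the panel.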

[2] = biological target: Calcium/calmodulin-dependent protein kinase type 1 (Homo sapiens) (UniProt Q14012); test: Inhibition of CAMK1 (unknown origin) at 1 uM relative to control
Summary of the method: (§2)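 Single-point screen of each compound against a panel of 59 protein kinases, at 1 or 10 μM. The panel data are also summarised as a rescaled geometric mean selectivity score.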

[3] = biological target: Serine/threonine-protein kinase Chk2 (Homo sapiens) (UniProt O96017); test: Inhibition of CHK2 (unknown origin) at 1 uM relative to control; summary of the method: as §2
[4] = biological target: Ribosomal protein S6 kinase alpha-5 (Homo sapiens) (UniProt O75582); test: Inhibition of MSK1 (unknown origin) at 1 uM relative to control; summary of the method: as §1
[5] = biological target: MAP kinase-interacting serine/threonine-protein kinase 2 (Homo sapiens) (UniProt Q9HBH9); test: Inhibition of MNK2 (unknown origin) at 1 uM relative to control; summary of the method: as §1
[6] = biological target: T1, Serine/threonine-protein kinase D1 (Homo sapiens) (UniProt Q15139); test: Inhibition of PKD1 (unknown origin) at 1 uM relative to control; summary of the method: as §1
T1 sequence (whole entry): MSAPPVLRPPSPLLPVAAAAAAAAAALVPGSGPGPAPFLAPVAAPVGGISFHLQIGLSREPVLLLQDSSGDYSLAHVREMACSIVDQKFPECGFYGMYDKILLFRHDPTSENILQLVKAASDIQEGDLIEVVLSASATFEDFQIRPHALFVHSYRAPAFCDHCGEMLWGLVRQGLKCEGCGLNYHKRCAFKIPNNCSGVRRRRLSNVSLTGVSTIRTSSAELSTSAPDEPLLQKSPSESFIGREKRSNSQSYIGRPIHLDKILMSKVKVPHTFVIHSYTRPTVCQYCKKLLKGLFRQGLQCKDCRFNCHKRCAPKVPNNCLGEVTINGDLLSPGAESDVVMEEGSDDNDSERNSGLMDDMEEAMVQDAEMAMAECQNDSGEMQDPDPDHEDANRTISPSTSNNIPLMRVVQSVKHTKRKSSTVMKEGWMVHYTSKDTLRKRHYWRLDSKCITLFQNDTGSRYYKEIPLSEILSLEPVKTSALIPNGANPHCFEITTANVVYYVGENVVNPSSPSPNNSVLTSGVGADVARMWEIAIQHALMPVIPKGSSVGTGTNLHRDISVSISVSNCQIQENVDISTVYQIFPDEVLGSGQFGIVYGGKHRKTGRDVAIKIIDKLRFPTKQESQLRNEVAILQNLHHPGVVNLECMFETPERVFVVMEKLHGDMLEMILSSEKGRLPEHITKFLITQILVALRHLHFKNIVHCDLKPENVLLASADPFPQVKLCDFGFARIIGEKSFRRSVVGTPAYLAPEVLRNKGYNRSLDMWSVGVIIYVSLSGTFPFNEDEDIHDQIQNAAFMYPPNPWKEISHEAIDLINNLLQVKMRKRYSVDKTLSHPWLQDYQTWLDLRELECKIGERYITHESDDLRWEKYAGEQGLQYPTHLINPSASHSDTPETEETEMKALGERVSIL

[7] = biological target: Tyrosine-protein kinase CSK (Homo sapiens) (UniProt P41240); test: Inhibition of CSK (unknown origin) at 1 uM relative to control; summary of the method: as §2
[8] = biological target: Serine/threonine-protein kinase PAK 4 (Homo sapiens) (UniProt O96013); test: Inhibition of PAK4 (unknown origin) at 1 uM relative to control; summary of the method: as §1
[9] = biological target: Phosphorylase kinase (Homo sapiens) (UniProt P15735+P46020+P46019+Q93100+Q16816); test: Inhibition of PHK (unknown origin) at 1 uM relative to control; type: protein-complex assay; summary of the method: as §1
[10] = biological target: Insulin receptor-related protein (Homo sapiens) (UniProt P14616); test: Inhibition of IRR (unknown origin) at 1 uM relative to control; summary of the method: as §2
[11] = biological target: 3-phosphoinositide-dependent protein kinase 1 (Homo sapiens) (UniProt O15530); test: Inhibition of PDK1 (unknown origin) at 1 uM relative to control
[12] = biological target: Protein kinase C alpha type (Homo sapiens) (UniProt P17252); test: Inhibition of PKCa (unknown origin) at 1 uM relative to control; summary of the method: as §1
Homo sapiens [13] = organism: Homo sapiens; test: Inhibition of PKA (unknown origin) at 1 uM relative to control; summary of the method: as §1
[14] = biological target: MAP/microtubule affinity-regulating kinase 3 (Homo sapiens) (UniProt P27448); test: Inhibition of MARK3 (unknown origin) at 1 uM relative to control; summary of the method: as §1
Homo sapiens [15] = organism: Homo sapiens; test: Inhibition of VEGFR (unknown origin) at 1 uM relative to control
Summary of the method: (§3)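 Single-concentration screen across a panel of 59 protein kinases, with each compound tested at one fixed concentration. The read-out is residual kinase activity relative to control. Panel results are also condensed into a rescaled geometric mean (RGM) selectivity score.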

[16] = biological target: T2, MAP kinase-activated protein kinase 5 (Homo sapiens) (UniProt Q8IW41); test: Inhibition of PRAK (unknown origin) at 1 uM relative to control; summary of the method: as §1
T2 sequence (whole entry): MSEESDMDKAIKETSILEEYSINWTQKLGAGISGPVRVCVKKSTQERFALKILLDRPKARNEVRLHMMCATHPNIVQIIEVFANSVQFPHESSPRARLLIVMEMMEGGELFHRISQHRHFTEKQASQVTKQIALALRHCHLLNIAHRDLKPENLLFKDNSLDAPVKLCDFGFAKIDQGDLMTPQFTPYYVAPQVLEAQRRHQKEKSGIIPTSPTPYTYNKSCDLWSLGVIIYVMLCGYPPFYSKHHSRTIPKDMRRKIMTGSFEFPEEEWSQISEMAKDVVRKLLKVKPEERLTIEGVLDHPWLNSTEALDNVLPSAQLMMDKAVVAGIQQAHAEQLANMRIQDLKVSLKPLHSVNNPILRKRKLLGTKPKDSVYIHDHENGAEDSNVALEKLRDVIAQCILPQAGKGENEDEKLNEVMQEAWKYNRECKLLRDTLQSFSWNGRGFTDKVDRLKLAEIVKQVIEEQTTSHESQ

[17] = biological target: Insulin-like growth factor 1 receptor (Homo sapiens) (UniProt P08069); test: Inhibition of IGF1R (unknown origin) at 1 uM relative to control; summary of the method: as §2
[18] = biological target: Proto-oncogene tyrosine-protein kinase Src (Homo sapiens) (UniProt P12931); test: Inhibition of Src (unknown origin) at 1 uM relative to control; summary of the method: as §3
[19] = biological target: Glycogen synthase kinase-3 beta (Homo sapiens) (UniProt P49841); test: Inhibition of GSK3b (unknown origin) at 1 uM relative to control; summary of the method: as §2

Chain of Serine/threonine-protein kinase PAK 4 (Homo sapiens) (O96013 whole entry, looked up): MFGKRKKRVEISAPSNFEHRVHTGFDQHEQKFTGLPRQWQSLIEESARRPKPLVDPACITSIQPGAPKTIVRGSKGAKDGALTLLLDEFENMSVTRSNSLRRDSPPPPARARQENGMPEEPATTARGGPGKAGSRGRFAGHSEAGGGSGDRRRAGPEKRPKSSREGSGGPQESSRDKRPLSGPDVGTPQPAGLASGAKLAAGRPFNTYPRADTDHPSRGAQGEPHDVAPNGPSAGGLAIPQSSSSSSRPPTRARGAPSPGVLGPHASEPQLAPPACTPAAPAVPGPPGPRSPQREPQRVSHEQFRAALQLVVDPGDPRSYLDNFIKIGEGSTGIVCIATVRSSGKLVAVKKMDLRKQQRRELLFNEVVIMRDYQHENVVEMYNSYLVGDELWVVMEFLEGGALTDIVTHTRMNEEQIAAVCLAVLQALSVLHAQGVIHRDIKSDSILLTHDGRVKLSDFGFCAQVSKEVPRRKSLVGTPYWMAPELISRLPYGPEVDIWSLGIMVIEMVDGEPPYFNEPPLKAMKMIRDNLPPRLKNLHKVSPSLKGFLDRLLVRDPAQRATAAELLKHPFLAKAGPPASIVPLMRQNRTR
Chain of MAP/microtubule affinity-regulating kinase 3 (Homo sapiens) (P27448 whole entry, looked up): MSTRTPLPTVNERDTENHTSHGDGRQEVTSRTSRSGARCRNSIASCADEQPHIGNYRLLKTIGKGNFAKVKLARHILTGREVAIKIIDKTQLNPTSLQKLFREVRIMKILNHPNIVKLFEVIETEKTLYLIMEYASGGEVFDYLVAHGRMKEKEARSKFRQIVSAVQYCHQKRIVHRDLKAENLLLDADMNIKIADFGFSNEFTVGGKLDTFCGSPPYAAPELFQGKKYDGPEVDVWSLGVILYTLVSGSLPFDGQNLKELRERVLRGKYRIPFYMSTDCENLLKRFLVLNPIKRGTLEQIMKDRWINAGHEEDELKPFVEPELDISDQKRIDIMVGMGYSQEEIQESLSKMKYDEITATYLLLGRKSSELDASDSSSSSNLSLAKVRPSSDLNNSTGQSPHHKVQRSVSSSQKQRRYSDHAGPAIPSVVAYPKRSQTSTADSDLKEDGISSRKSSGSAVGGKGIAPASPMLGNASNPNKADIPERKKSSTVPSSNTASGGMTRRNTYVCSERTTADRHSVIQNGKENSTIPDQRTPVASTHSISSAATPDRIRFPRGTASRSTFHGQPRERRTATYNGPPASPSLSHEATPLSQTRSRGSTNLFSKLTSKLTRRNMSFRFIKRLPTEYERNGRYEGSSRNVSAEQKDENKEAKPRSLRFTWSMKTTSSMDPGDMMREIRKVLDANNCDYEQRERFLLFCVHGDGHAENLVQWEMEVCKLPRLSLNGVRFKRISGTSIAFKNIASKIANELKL
Chain of Rho-associated protein kinase 2 (Homo sapiens) (O75116 whole entry, looked up): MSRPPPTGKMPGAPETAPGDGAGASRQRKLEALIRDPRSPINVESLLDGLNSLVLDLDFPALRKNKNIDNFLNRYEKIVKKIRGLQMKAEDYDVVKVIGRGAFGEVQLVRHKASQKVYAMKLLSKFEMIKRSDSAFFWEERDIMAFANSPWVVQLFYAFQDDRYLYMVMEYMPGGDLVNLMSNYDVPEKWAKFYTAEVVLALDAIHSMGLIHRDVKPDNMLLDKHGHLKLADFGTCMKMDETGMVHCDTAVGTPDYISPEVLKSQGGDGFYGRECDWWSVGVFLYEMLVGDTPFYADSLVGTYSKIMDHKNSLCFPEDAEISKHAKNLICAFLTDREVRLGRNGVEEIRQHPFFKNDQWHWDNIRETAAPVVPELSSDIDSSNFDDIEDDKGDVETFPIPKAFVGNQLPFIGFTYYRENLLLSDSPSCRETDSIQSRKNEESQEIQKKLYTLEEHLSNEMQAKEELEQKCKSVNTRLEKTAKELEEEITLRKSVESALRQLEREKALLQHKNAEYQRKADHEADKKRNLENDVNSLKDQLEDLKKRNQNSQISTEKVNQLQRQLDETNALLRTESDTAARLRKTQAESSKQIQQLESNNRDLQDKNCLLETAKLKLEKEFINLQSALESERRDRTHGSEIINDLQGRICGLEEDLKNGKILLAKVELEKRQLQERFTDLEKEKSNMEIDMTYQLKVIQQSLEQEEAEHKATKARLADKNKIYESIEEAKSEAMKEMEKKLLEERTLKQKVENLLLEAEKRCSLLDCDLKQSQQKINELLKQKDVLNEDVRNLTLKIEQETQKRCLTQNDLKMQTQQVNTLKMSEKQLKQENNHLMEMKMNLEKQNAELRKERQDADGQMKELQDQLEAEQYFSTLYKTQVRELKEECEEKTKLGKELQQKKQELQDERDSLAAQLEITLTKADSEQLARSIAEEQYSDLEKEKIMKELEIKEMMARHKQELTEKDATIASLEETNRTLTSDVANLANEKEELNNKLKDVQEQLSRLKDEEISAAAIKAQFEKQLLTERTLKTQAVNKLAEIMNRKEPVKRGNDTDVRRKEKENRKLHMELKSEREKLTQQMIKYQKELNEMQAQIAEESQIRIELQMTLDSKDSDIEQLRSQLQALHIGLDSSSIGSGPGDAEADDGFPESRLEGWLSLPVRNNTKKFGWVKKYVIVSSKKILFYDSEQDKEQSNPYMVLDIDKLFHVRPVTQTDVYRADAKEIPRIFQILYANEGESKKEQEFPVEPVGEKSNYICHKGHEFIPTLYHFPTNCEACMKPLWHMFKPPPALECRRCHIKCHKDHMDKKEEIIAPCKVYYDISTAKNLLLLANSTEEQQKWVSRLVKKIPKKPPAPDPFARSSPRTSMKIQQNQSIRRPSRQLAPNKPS
Chain of Calcium/calmodulin-dependent protein kinase type 1 (Homo sapiens) (Q14012 whole entry, looked up): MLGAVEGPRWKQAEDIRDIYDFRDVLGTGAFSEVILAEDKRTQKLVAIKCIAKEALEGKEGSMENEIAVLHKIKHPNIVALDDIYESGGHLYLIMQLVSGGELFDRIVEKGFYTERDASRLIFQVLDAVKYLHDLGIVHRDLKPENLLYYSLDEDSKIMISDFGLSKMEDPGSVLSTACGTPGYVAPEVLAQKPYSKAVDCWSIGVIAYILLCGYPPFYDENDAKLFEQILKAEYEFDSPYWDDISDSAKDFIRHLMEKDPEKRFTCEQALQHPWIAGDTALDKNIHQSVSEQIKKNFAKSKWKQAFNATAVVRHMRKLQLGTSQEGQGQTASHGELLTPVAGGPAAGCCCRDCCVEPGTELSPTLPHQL
Chain of Insulin-like growth factor 1 receptor (Homo sapiens) (P08069 31-736 limits assumed): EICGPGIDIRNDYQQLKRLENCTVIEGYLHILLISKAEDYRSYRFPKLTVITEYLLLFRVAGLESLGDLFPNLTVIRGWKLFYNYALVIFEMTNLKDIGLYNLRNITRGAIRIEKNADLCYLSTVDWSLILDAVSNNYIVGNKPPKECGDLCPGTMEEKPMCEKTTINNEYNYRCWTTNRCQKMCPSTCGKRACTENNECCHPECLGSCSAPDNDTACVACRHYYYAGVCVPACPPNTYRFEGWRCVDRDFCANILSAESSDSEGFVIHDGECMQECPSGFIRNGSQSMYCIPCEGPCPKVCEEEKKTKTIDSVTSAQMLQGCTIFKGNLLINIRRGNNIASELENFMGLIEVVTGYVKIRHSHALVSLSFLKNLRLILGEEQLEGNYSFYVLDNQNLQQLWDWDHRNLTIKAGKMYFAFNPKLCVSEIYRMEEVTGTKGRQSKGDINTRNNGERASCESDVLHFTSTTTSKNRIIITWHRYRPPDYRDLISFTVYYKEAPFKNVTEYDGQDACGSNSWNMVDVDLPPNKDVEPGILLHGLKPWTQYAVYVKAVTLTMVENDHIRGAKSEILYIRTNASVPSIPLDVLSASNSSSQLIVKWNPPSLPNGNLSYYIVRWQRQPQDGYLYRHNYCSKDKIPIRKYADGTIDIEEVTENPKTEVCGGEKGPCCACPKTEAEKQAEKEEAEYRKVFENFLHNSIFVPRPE
Chain of Insulin-like growth factor 1 receptor (Homo sapiens) (P08069 741-1367 limits assumed): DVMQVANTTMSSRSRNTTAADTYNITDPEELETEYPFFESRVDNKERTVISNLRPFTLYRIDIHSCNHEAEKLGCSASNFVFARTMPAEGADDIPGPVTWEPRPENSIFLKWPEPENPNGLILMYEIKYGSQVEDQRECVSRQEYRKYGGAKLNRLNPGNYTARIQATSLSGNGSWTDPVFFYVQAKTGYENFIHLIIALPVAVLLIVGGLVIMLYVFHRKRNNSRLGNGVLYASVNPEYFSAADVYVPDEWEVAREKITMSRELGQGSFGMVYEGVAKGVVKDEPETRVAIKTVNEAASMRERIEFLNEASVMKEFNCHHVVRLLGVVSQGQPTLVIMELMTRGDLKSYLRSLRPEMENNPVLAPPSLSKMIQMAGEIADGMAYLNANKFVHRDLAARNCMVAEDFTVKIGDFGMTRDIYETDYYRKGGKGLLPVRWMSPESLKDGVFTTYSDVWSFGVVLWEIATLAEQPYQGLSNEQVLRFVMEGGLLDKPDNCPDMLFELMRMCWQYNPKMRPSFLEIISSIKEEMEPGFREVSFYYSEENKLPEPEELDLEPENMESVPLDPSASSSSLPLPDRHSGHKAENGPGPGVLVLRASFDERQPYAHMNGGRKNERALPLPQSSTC
Chain of Serine/threonine-protein kinase Chk2 (Homo sapiens) (O96017 whole entry): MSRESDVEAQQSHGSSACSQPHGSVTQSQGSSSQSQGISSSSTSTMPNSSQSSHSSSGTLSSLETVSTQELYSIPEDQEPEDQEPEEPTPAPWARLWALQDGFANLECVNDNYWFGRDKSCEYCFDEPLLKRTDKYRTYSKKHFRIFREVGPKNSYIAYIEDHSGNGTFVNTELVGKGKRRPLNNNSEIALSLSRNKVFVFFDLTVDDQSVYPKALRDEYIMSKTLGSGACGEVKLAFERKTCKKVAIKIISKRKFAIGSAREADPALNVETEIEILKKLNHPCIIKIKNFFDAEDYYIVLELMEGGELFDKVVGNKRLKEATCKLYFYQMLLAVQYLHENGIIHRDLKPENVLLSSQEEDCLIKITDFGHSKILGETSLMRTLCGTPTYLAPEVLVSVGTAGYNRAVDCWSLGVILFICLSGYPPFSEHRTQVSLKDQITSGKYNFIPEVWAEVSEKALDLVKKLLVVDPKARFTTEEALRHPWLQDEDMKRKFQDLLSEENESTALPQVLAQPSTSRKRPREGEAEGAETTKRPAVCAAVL

Q: Which inhibition [1] does the source give for `CC(C)n1cc(-c2n[nH]c3ccnc(OC4CCOCC4)c23)cn1` here?
A: The inhibition was 28%.

Q: What about the inhibition [2] of the same compound?
A: Its inhibition is 36%.

Q: And the inhibition [3]?
A: Its inhibition is 29%.

Q: And the inhibition [4]?
A: The inhibition was 18%.

Q: And the inhibition [5]?
A: Its inhibition is 5%.

Q: What about the inhibition [6] of the same compound?
A: Its inhibition is 41%.

Q: And the inhibition [7]?
A: The inhibition was 0%.

Q: What about the inhibition [8] of the same compound?
A: Its inhibition is 46%.

Q: And the inhibition [9]?
A: The inhibition was 41%.

Q: What about the inhibition [10] of the same compound?
A: Its inhibition is 45%.

Q: And the inhibition [11]?
A: The inhibition was 5%.

Q: And the inhibition [12]?
A: The inhibition was 0%.

Q: And the inhibition (Homo sapiens [13])?
A: The inhibition was 11%.

Q: And the inhibition [14]?
A: The inhibition was 18%.

Q: And the inhibition (Homo sapiens [15])?
A: Its inhibition is 59%.

Q: And the inhibition [16]?
A: The inhibition was 19%.

Q: And the inhibition [17]?
A: Its inhibition is 40%.

Q: And the inhibition [18]?
A: The inhibition was 0%.

Q: What about the inhibition [19] of the same compound?
A: The inhibition was 90%.

Q: How did the inhibition [1] turn out when `c1cc(-c2n[nH]c3ccnc(OC4CCOCC4)c23)cc(N2CCOCC2)n1` was run?
A: Its inhibition is 0%.

Q: What about the inhibition [2] of the same compound?
A: The inhibition was 7%.

Q: And the inhibition [3]?
A: The inhibition was 0%.

Q: And the inhibition [4]?
A: Its inhibition is 0%.

Q: What about the inhibition [5] of the same compound?
A: Its inhibition is 13%.

Q: What about the inhibition [6] of the same compound?
A: Its inhibition is 7%.

Q: And the inhibition [7]?
A: The inhibition was 0%.

Q: And the inhibition [8]?
A: The inhibition was 0%.

Q: What about the inhibition [9] of the same compound?
A: Its inhibition is 15%.

Q: And the inhibition [10]?
A: Its inhibition is 3%.

Q: And the inhibition [11]?
A: The inhibition was 0%.

Q: What about the inhibition [12] of the same compound?
A: The inhibition was 0%.

Q: What about the inhibition (Homo sapiens [13]) of the same compound?
A: Its inhibition is 26%.

Q: And the inhibition [14]?
A: The inhibition was 0%.

Q: What about the inhibition (Homo sapiens [15]) of the same compound?
A: The inhibition was 2%.

Q: What about the inhibition [16] of the same compound?
A: Its inhibition is 4%.

Q: And the inhibition [17]?
A: Its inhibition is 11%.

Q: What about the inhibition [18] of the same compound?
A: Its inhibition is 0%.

Q: And the inhibition [19]?
A: The inhibition was 36%.
